Test results from ChEMBL document CHEMBL4118033, “Total Synthesis, Configuration Assignment, and Cytotoxic Activity Evaluation of Protulactone A” (J Nat Prod, 2017).
The source made the active and inactive calls.

Legend:
Type in all cases: functional, cell-based
CCRF-CEM = assay: Antiproliferative activity against human CCRF-CEM cells at 10 uM incubated for 48 hrs by sulforhodamine B assay
Procedure, shortened: (§1)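 Run by the NCI Developmental Therapeutics Program (Division of Cancer Treatment and Diagnosis) as part of the NCI60 human tumour cell line panel screen. Each compound was tested at a single dose of 10 μM. Results are reported as one-dose mean graphs.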

HL-60(TB) = assay: Antiproliferative activity against human HL-60(TB) cells at 10 uM incubated for 48 hrs by sulforhodamine B assay
Procedure, shortened: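 Tested within the NCI60 cancer cell line panel screen run by the Developmental Therapeutics Program (Division of Cancer Treatment and Diagnosis, National Cancer Institute). Each stereoisomer was given at a single dose of 10 μM. Results are reported as one-dose mean graphs.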

K562 = assay: Antiproliferative activity against human K562 cells at 10 uM incubated for 48 hrs by sulforhodamine B assay; procedure, shortened: as §1
MOLT-4 = assay: Antiproliferative activity against human MOLT4 cells at 10 uM incubated for 48 hrs by sulforhodamine B assay; procedure, shortened: as §1
RPMI-8226 = assay: Antiproliferative activity against human RPMI8226 cells at 10 uM incubated for 48 hrs by sulforhodamine B assay; procedure, shortened: as §1
SR = assay: Antiproliferative activity against human SR cells at 10 uM incubated for 48 hrs by sulforhodamine B assay
Procedure, shortened: (§2)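 Run by the NCI Developmental Therapeutics Program (Division of Cancer Treatment and Diagnosis) as part of the NCI60 human tumour cell line panel. Each compound was tested in vitro at a single dose of 10 μM, and the data are reported as one-dose mean graphs across the panel.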

A549 = assay: Antiproliferative activity against human A549/ATCC cells at 10 uM incubated for 48 hrs by sulforhodamine B assay; procedure, shortened: as §1
HOP-92 = assay: Antiproliferative activity against human HOP92 cells at 10 uM incubated for 48 hrs by sulforhodamine B assay; procedure, shortened: as §1
NCI-H226 = assay: Antiproliferative activity against human NCI-H226 cells at 10 uM incubated for 48 hrs by sulforhodamine B assay; procedure, shortened: as §1
NCI-H322M = assay: Antiproliferative activity against human NCI-H322M cells at 10 uM incubated for 48 hrs by sulforhodamine B assay; procedure, shortened: as §1
NCI-H460 = assay: Antiproliferative activity against human NCI-H460 cells at 10 uM incubated for 48 hrs by sulforhodamine B assay; procedure, shortened: as §1
NCI-H522 = assay: Antiproliferative activity against human NCI-H522 cells at 10 uM incubated for 48 hrs by sulforhodamine B assay; procedure, shortened: as §1
COLO 205 = assay: Antiproliferative activity against human COLO205 cells at 10 uM incubated for 48 hrs by sulforhodamine B assay; procedure, shortened: as §1
HCC 2998 = assay: Antiproliferative activity against human HCC2998 cells at 10 uM incubated for 48 hrs by sulforhodamine B assay; procedure, shortened: as §1
HCT-15 = assay: Antiproliferative activity against human HCT15 cells at 10 uM incubated for 48 hrs by sulforhodamine B assay; procedure, shortened: as §1
HT-29 = assay: Antiproliferative activity against human HT-29 cells at 10 uM incubated for 48 hrs by sulforhodamine B assay; procedure, shortened: as §1
KM12 = assay: Antiproliferative activity against human KM12 cells at 10 uM incubated for 48 hrs by sulforhodamine B assay; procedure, shortened: as §1
SF-268 = assay: Antiproliferative activity against human SF268 cells at 10 uM incubated for 48 hrs by sulforhodamine B assay; procedure, shortened: as §1
SF-295 = assay: Antiproliferative activity against human SF295 cells at 10 uM incubated for 48 hrs by sulforhodamine B assay; procedure, shortened: as §1
SF-539 = assay: Antiproliferative activity against human SF539 cells at 10 uM incubated for 48 hrs by sulforhodamine B assay; procedure, shortened: as §1
SNB-19 = assay: Antiproliferative activity against human SNB19 cells at 10 uM incubated for 48 hrs by sulforhodamine B assay; procedure, shortened: as §1
SNB-75 = assay: Antiproliferative activity against human SNB75 cells at 10 uM incubated for 48 hrs by sulforhodamine B assay; procedure, shortened: as §2
LOX IMVI = assay: Antiproliferative activity against human LOXIMVI cells at 10 uM incubated for 48 hrs by sulforhodamine B assay; procedure, shortened: as §1
Malme-3M = assay: Antiproliferative activity against human MALME-3M cells at 10 uM incubated for 48 hrs by sulforhodamine B assay; procedure, shortened: as §1
M14 = assay: Antiproliferative activity against human M14 cells at 10 uM incubated for 48 hrs by sulforhodamine B assay; procedure, shortened: as §1
MDA-MB-435 = assay: Antiproliferative activity against human MDA-MB-435 cells at 10 uM incubated for 48 hrs by sulforhodamine B assay; procedure, shortened: as §1
SK-MEL-28 = assay: Antiproliferative activity against human SK-MEL-28 cells at 10 uM incubated for 48 hrs by sulforhodamine B assay; procedure, shortened: as §1
SK-MEL-5 = assay: Antiproliferative activity against human SK-MEL-5 cells at 10 uM incubated for 48 hrs by sulforhodamine B assay; procedure, shortened: as §1
UACC-257 = assay: Antiproliferative activity against human UACC257 cells at 10 uM incubated for 48 hrs by sulforhodamine B assay; procedure, shortened: as §2
UACC-62 = assay: Antiproliferative activity against human UACC62 cells at 10 uM incubated for 48 hrs by sulforhodamine B assay; procedure, shortened: as §2
IGROV-1 = assay: Antiproliferative activity against human IGROV1 cells at 10 uM incubated for 48 hrs by sulforhodamine B assay; procedure, shortened: as §1
OVCAR-3 = assay: Antiproliferative activity against human OVCAR3 cells at 10 uM incubated for 48 hrs by sulforhodamine B assay; procedure, shortened: as §1
OVCAR-8 = assay: Antiproliferative activity against human OVCAR8 cells at 10 uM incubated for 48 hrs by sulforhodamine B assay; procedure, shortened: as §1
SK-OV-3 = assay: Antiproliferative activity against human SKOV3 cells at 10 uM incubated for 48 hrs by sulforhodamine B assay; procedure, shortened: as §1
A498 = assay: Antiproliferative activity against human A498 cells at 10 uM incubated for 48 hrs by sulforhodamine B assay; procedure, shortened: as §1
CAKI-1 = assay: Antiproliferative activity against human Caki1 cells at 10 uM incubated for 48 hrs by sulforhodamine B assay; procedure, shortened: as §1
RXF 393 = assay: Antiproliferative activity against human RXF393 cells at 10 uM incubated for 48 hrs by sulforhodamine B assay; procedure, shortened: as §1
UO-31 = assay: Antiproliferative activity against human UO31 cells at 10 uM incubated for 48 hrs by sulforhodamine B assay; procedure, shortened: as §2
PC-3 = assay: Antiproliferative activity against human PC3 cells at 10 uM incubated for 48 hrs by sulforhodamine B assay; procedure, shortened: as §1
DU-145 = assay: Antiproliferative activity against human DU145 cells at 10 uM incubated for 48 hrs by sulforhodamine B assay; procedure, shortened: as §1
Hs-578T = assay: Antiproliferative activity against human Hs 578T cells at 10 uM incubated for 48 hrs by sulforhodamine B assay; procedure, shortened: as §1
BT-549 = assay: Antiproliferative activity against human BT549 cells at 10 uM incubated for 48 hrs by sulforhodamine B assay; procedure, shortened: as §1
T47D = assay: Antiproliferative activity against human T47D cells at 10 uM incubated for 48 hrs by sulforhodamine B assay; procedure, shortened: as §2
MDA-MB-468 = assay: Antiproliferative activity against human MDA-MB-468 cells at 10 uM incubated for 48 hrs by sulforhodamine B assay; procedure, shortened: as §1

Measured: Activity

CC(=O)O[C@@H](C)[C@H]1O[C@H]2CC(=O)O[C@H]2[C@@H]1O
inactive: CCRF-CEM | HL-60(TB) | K562 | MOLT-4 | RPMI-8226 | SR | A549 | HOP-92 | NCI-H226 | NCI-H322M | NCI-H460 | NCI-H522 | COLO 205 | HCC 2998 | HCT-15 | HT-29 | KM12 | SF-268 | SF-295 | SF-539 | SNB-19 | SNB-75 | LOX IMVI | Malme-3M | M14 | MDA-MB-435 | SK-MEL-28 | SK-MEL-5 | UACC-257 | UACC-62 | IGROV-1 | OVCAR-3 | OVCAR-8 | SK-OV-3 | A498 | CAKI-1 | RXF 393 | UO-31 | PC-3 | DU-145 | Hs-578T | BT-549 | T47D | MDA-MB-468

CC(=O)O[C@@H](C)[C@@H]1O[C@@H]2CC(=O)O[C@@H]2[C@H]1O
inactive: CCRF-CEM | HL-60(TB) | K562 | MOLT-4 | RPMI-8226 | SR | A549 | HOP-92 | NCI-H226 | NCI-H322M | NCI-H460 | NCI-H522 | COLO 205 | HCC 2998 | HCT-15 | HT-29 | KM12 | SF-268 | SF-295 | SF-539 | SNB-19 | SNB-75 | LOX IMVI | Malme-3M | M14 | MDA-MB-435 | SK-MEL-28 | SK-MEL-5 | UACC-257 | UACC-62 | IGROV-1 | OVCAR-3 | OVCAR-8 | SK-OV-3 | A498 | CAKI-1 | RXF 393 | UO-31 | PC-3 | DU-145 | Hs-578T | BT-549 | T47D | MDA-MB-468
